Laboratory results as given in ChEMBL document CHEMBL1148379 (J Med Chem, 2004).
pKi: −log10 of the molar value.

How the values were obtained:
[1] = biological target: Bifunctional dihydrofolate reductase-thymidylate synthase (Plasmodium falciparum K1, UniProt P13922, C59R/I164L/S108N); test: Inhibitory activity against triple mutant dihydrofolate reductase (C59R S108N I164L DHFR)
[2] = biological target: Bifunctional dihydrofolate reductase-thymidylate synthase (Plasmodium falciparum K1) (UniProt P13922); test: Inhibitory activity against quadruple mutant dihydrofolate reductase (N51I C59R S108N I164L DHFR), relative to trimethoprim
Sequence of Bifunctional dihydrofolate reductase-thymidylate synthase (Plasmodium falciparum K1) (P13922 whole entry, looked up): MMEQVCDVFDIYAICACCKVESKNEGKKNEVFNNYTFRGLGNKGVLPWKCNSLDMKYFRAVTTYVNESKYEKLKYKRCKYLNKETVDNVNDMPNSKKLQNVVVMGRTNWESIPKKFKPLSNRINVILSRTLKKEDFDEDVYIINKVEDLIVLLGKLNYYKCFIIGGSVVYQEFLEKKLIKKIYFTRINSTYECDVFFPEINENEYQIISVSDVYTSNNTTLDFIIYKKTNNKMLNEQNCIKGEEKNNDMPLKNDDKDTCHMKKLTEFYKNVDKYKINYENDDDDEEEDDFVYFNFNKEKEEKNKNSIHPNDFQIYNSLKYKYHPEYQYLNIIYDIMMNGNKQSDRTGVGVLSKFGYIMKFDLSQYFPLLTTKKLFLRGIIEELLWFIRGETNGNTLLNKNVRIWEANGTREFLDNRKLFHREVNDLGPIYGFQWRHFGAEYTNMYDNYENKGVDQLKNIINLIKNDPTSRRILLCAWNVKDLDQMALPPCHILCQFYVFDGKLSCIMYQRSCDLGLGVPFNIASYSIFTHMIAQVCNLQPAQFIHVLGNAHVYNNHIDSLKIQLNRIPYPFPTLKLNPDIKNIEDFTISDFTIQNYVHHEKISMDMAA
Procedure, shortened: (§1)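 Wild-type and mutant P. falciparum DHFR expressed in E. coli BL21(DE3)pLysS. Ki calculated assuming inhibitors compete with substrate at the active site.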

[3] = biological target: Bifunctional dihydrofolate reductase-thymidylate synthase (Plasmodium falciparum K1) (UniProt P13922); test: Inhibitory activity against double mutant dihydrofolate reductase (C59R S108N DHFR), relative to trimethoprim; procedure, shortened: as §1
[4] = biological target: Bifunctional dihydrofolate reductase-thymidylate synthase (Plasmodium falciparum K1, UniProt P13922, C59R/I164L/N51I/S108N); test: Inhibitory activity against quadruple mutant dihydrofolate reductase (N51I C59R S108N I164L DHFR)
Sequence of Bifunctional dihydrofolate reductase-thymidylate synthase (Plasmodium falciparum K1, UniProt P13922, C59R/I164L/N51I/S108N) (P13922 whole entry, looked up, stated change not applied): as the sequence (P13922 whole entry, looked up) above

[5] = biological target: Bifunctional dihydrofolate reductase-thymidylate synthase (Plasmodium falciparum K1, UniProt P13922); test: Inhibitory activity against double mutant dihydrofolate reductase (C59R+S108N DHFR)
Sequence of Bifunctional dihydrofolate reductase-thymidylate synthase (Plasmodium falciparum K1, UniProt P13922) (P13922 whole entry): as the sequence (P13922 whole entry, looked up) above

[6] = biological target: Bifunctional dihydrofolate reductase-thymidylate synthase (Plasmodium falciparum K1) (UniProt P13922); test: Inhibitory activity against wild-type dihydrofolate reductase (S108N DHFR), relative to trimethoprim; procedure, shortened: as §1
[7] = biological target: Bifunctional dihydrofolate reductase-thymidylate synthase (Plasmodium falciparum K1) (UniProt P13922); test: Inhibitory activity against triple mutant dihydrofolate reductase (C59R S108N I164L DHFR), relative to trimethoprim; procedure, shortened: as §1

Sequence of Bifunctional dihydrofolate reductase-thymidylate synthase (Plasmodium falciparum K1, UniProt P13922, C59R/I164L/S108N) (P13922 whole entry, looked up, stated change not applied): as the sequence (P13922 whole entry, looked up) above

Question: What does the source list for `CCCCCCCOc1ccc(Cc2cnc(N)nc2N)cc1`?
Answer: pKi [1]: 5.66; Relative activity [2]: 0.2; Relative activity [3]: 0.8; pKi [4]: 5.86; pKi [5]: 6.71; Relative activity [6]: 1.7; Relative activity [7]: 0.4

Question: What does the source list for `CCOc1cc(Cc2cnc(N)nc2N)ccc1OCCCOc1ccccc1`?
Answer: pKi [1]: 6.78; Relative activity [2]: 0.12; Relative activity [3]: 0.2; pKi [4]: 6.11; pKi [5]: 7.32; Relative activity [6]: 0.06; Relative activity [7]: 0.03

Question: With `CCCOc1cc(Cc2c(N)nc(N)nc2CC)ccc1OCc1cc(OC)c(OC)c(OC)c1` as the molecule, how does the pKi [1] read?
Answer: 6.81

Question: What about the Relative activity [2] of the same molecule?
Answer: 0.1

Question: What about the Relative activity [3] of the same molecule?
Answer: 0.2

Question: And the pKi [4]?
Answer: 6.16

Question: What about the pKi [5] of the same molecule?
Answer: 7.31

Question: And the Relative activity [6]?
Answer: 0.17

Question: What about the Relative activity [7] of the same molecule?
Answer: 0.03

Question: With `COc1ccc(Cc2cnc(N)nc2N)cc1` as the molecule, how does the pKi [1] read?
Answer: 5.40

Question: And the Relative activity [2]?
Answer: 3.1

Question: And the Relative activity [3]?
Answer: 1.9

Question: What about the pKi [4] of the same molecule?
Answer: 4.69

Question: What about the pKi [5] of the same molecule?
Answer: 6.33

Question: What about the Relative activity [6] of the same molecule?
Answer: 2.3

Question: What about the Relative activity [7] of the same molecule?
Answer: 0.7

Question: `CCCCCOc1ccc(Cc2cnc(N)nc2N)cc1OCC` was tested. Which pKi [1] did it give?
Answer: 5.93

Question: What about the Relative activity [2] of the same molecule?
Answer: 0.1

Question: What about the Relative activity [3] of the same molecule?
Answer: 0.2

Question: And the pKi [4]?
Answer: 6.04

Question: And the pKi [5]?
Answer: 7.33

Question: And the Relative activity [6]?
Answer: 0.1

Question: What about the Relative activity [7] of the same molecule?
Answer: 0.2

Question: How did the pKi [1] turn out when `COc1cc(Cc2cnc(N)nc2N)ccc1OCCCOc1ccccc1` was run?
Answer: 6.59

Question: What about the Relative activity [2] of the same molecule?
Answer: 0.09

Question: What about the Relative activity [3] of the same molecule?
Answer: 0.15

Question: And the pKi [4]?
Answer: 6.22

Question: And the pKi [5]?
Answer: 7.43

Question: And the Relative activity [6]?
Answer: 0.19

Question: What about the Relative activity [7] of the same molecule?
Answer: 0.05

Question: With `COc1cc(Cc2cnc(N)nc2N)ccc1OCCCOCCCOc1ccccc1` as the molecule, how does the pKi [1] read?
Answer: 6.37

Question: And the Relative activity [2]?
Answer: 0.33

Question: What about the Relative activity [3] of the same molecule?
Answer: 0.63

Question: And the pKi [4]?
Answer: 5.66

Question: What about the pKi [5] of the same molecule?
Answer: 6.81

Question: What about the Relative activity [6] of the same molecule?
Answer: 0.18

Question: What about the Relative activity [7] of the same molecule?
Answer: 0.07

Question: What does the source list for `CCOc1ccc(Cc2cnc(N)nc2N)cc1OC`?
Answer: pKi [1]: 5.45; Relative activity [2]: 1.8; Relative activity [3]: 0.8; pKi [4]: 4.93; pKi [5]: 6.73; Relative activity [6]: 1.5; Relative activity [7]: 0.6

Question: `CCCCOc1cc(Cc2cnc(N)nc2N)ccc1OC` was tested. Which pKi [1] did it give?
Answer: 6.11

Question: What about the Relative activity [2] of the same molecule?
Answer: 0.2

Question: What about the Relative activity [3] of the same molecule?
Answer: 0.8

Question: And the pKi [4]?
Answer: 5.99

Question: What about the pKi [5] of the same molecule?
Answer: 6.71

Question: What about the Relative activity [6] of the same molecule?
Answer: 0.2

Question: What about the Relative activity [7] of the same molecule?
Answer: 0.1

Question: `CCOc1cc(Cc2cnc(N)nc2N)ccc1OCCCc1ccccc1` was tested. Which pKi [1] did it give?
Answer: 6.43

Question: And the Relative activity [2]?
Answer: 0.08

Question: What about the Relative activity [3] of the same molecule?
Answer: 0.08

Question: What about the pKi [4] of the same molecule?
Answer: 6.28

Question: And the pKi [5]?
Answer: 7.97

Question: And the Relative activity [6]?
Answer: 0.1

Question: What about the Relative activity [7] of the same molecule?
Answer: 0.06

Question: With `CCc1nc(N)nc(N)c1Cc1ccc(OCc2ccccc2)c(OC)c1` as the molecule, how does the pKi [1] read?
Answer: 5.43

Question: And the Relative activity [2]?
Answer: 0.11

Question: And the Relative activity [3]?
Answer: 0.25

Question: What about the pKi [4] of the same molecule?
Answer: 6.14

Question: What about the pKi [5] of the same molecule?
Answer: 7.22

Question: What about the Relative activity [6] of the same molecule?
Answer: 0.3

Question: What about the Relative activity [7] of the same molecule?
Answer: 0.66

Question: With `CCCCCOc1ccc(Cc2cnc(N)nc2N)cc1` as the molecule, how does the pKi [1] read?
Answer: 6.27

Question: And the Relative activity [2]?
Answer: 0.1

Question: What about the Relative activity [3] of the same molecule?
Answer: 0.6

Question: And the pKi [4]?
Answer: 6.04

Question: And the pKi [5]?
Answer: 6.86

Question: What about the Relative activity [6] of the same molecule?
Answer: 0.8

Question: What about the Relative activity [7] of the same molecule?
Answer: 0.1
